Experimental data from BindingDB's records for doi:10.1021/ml100053y (2010).

Molecular target: T1, 5-hydroxytryptamine receptor 1A (Homo sapiens, UniProt P08908)
T1 sequence (P08908 whole entry): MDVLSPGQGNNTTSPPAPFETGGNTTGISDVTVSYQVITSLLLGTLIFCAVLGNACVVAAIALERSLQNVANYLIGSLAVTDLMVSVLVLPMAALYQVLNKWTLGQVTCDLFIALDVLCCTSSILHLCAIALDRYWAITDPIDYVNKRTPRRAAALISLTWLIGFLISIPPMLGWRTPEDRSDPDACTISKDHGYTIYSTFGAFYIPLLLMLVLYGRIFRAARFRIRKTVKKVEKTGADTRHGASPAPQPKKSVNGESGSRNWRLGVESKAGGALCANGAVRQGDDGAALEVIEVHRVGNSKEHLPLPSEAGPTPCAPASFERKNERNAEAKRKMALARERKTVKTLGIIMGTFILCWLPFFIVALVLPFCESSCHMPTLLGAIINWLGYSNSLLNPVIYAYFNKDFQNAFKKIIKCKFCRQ
Experiment: Displacement of [3H]8-OH-DPAT from human 5HT1A receptor expressed in EBNA gene-positive HEK293 cells after 120 mins
Method in brief: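 Radioligand competition binding with [3H]-8-hydroxy-DPAT on membranes from transfected HEK-293 EBNA cells expressing h5-HT1AR. Buffer was 50 mM Tris-HCl, 0.5 mM MgSO4, pH 7.4. Ki was obtained from IC50 by the Cheng-Prusoff equation. Values are means ± SEM of 2–4 independent experiments, each run in triplicate.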

Ki [nM]	SMILES
2.4	O=c1n(CCCCN2CCN(c3cccc4ccccc34)CC2)c(O)c2n1CCC2 [2-[4-(4-Naphthalen-1-yl-piperazin-1-yl)-butyl]-tetrahydro-pyrrolo[1,2-c]imidazole-1,3-dione]
2.4	CN(C)S(=O)(=O)c1ccc2cccc(N3CCN(CCCCn4c(O)c5n(c4=O)CCC5)CC3)c2c1 [8-{4-[4-(1,3-Dioxotetrahydro-1H-pyrrolo[1,2-c]imidazol-2(3H)-yl)butyl]piperazin-1-yl}-N,N-dimethylnaphthalene-2-sulfonamide]
